Activity calls are given as the source filed them. No cut-off for these calls is given here.
How the values were obtained:
CCRF-CEM [1] = experiment: Antiproliferative activity against human CEM cells after 2 days by coulter counter analysis; type: functional, cell-based; conditions: 48 h
Outline: (§1)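 Cells suspended at 300,000–500,000 cells/mL and mixed 1:1 with diluted compound. Incubated at 37 °C for two days, then counted with a Coulter counter. IC50 is the concentration inhibiting proliferation by 50%, as mean ± SE from dose-response curves of at least three independent experiments.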

HeLa [2] = experiment: Induction of apoptosis in human HeLa cells assessed as decrease in Bcl2 protein expression at 0.25 to 0.5 uM after 48 hrs by Western blot analysis; type: functional, cell-based
Outline: (§2)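 HeLa cells treated for 24 or 48 h were washed in cold PBS and lysed on ice for 30 min. Lysates were cleared at 15,000 × g, run on SDS-PAGE and blotted. Membranes were probed 2 h at room temperature with antibodies to the target protein, then peroxidase secondary and ECL. Blots were reprobed for β-actin as loading control.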

HeLa [3] = experiment: Induction of apoptosis in human HeLa cells assessed as increase in hypodiploid DNA content at subG1-phase after 24 hrs by flow cytometric analysis relative to untreated control; type: functional, cell-based
Outline: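 HeLa cells treated for 24 h over 0.06–0.5 µM. Cells fixed in ice-cold 70% ethanol, lysed with buffer containing RNase A and 0.1% Triton X-100, and stained with PI. DNA content read by flow cytometry, including the sub-G1 fraction. Mean ± SEM of three independent experiments.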

HeLa [4] = experiment: Induction of apoptosis in human HeLa cells assessed as accumulation of necrotic cells after 48 hrs by Annexin-V-FITC/propidium iodide staining-based flow cytometric analysis; type: functional, cell-based
Outline: (§3)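 HeLa cells treated for 24 or 48 h, then labelled with annexin-V-FITC and PI. Analysed by flow cytometry with excitation at 488 nm and emission at 525 nm (FITC) and 585 nm (PI). Quadrants scored as live, early apoptotic, late apoptotic or necrotic. Mean ± SEM of four independent experiments.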

MOLT-4 = experiment: Antiproliferative activity against human MOLT4 cells after 2 days by coulter counter analysis; type: functional, cell-based; conditions: MOLT-4, 48 h
CCRF-CEM [5] = experiment: Antiproliferative activity against human CEM cells after 72 hrs by MTT assay; type: functional, cell-based
Outline: (§4)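 Cells seeded at 8 × 10³ per well in complete medium and exposed to a range of compound concentrations at 37 °C for 72 h. Viability read by MTT test. IC50 taken as the concentration inhibiting proliferation by 50%.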

Bos taurus = species on record: Bos taurus; experiment: Displacement of [3H]colchicine from bovine brain tubulin at 5 uM by DEAE-cellulose filter method
Outline: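 Inhibition of [³H]colchicine binding to bovine brain tubulin. Reaction mixtures held 1 µM tubulin, 5 µM [³H]colchicine and 5 µM test compound.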

HeLa [6] = experiment: Induction of cell cycle arrest at G2/M phase in human HeLa cells assessed as decrease in cyclin B1 expression at 0.25 to 5 uM after 48 hrs by Western blot analysis; type: functional, cell-based; outline: as §2
[7] = Antiproliferative activity against human vinblastine-resistant CEM/VBL100 cells after 72 hrs by MTT assay; type: functional, cell-based; conditions: CEM/VBL100, 72 h; outline: as §4
HeLa [8] = experiment: Effect on Bax protein expression in human HeLa cells at 0.25 to 0.5 uM after 24 to 48 hrs by Western blot analysis; type: functional, cell-based; outline: as §2
Mus musculus [9] = experiment: Toxicity in nude BALB/c mouse xenografted with human HT-29 cells assessed as organism mortality at 100 mg/kg, ip administered 3 times per week for 1 week measured on day 7; type: organism-based; parameters: dose 100 mg/kg, route intraperitoneal; conditions: in vivo, 168 h
Outline: (§5)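 HT-29 cells in log phase, suspended at 1 × 10⁷ cells/mL in serum-free RPMI 1640, 0.2 mL injected subcutaneously into the back of nude mice. At about 300 mm³, mice were randomised to vehicle or treatment groups (six per group). The compound was given in DMSO by i.p. injection at 0.01 mL/g body weight. Body weight was recorded on set days; mice were euthanised after 23 days.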

L1210 = experiment: Antiproliferative activity against mouse L1210 cells after 2 days by coulter counter analysis; type: functional, cell-based; conditions: L1210, 48 h; outline: as §1
HeLa [10] = experiment: Induction of cell cycle arrest at G2/M phase in human HeLa cells assessed as decrease in Cdc2 phosphorylation at Tyr15 at 0.25 to 5 uM after 24 hrs by Western blot analysis; type: functional, cell-based; outline: as §2
HeLa [11] = experiment: Induction of cell cycle arrest at G2/M phase in human HeLa cells assessed as decrease in Cdc25C expression at 0.25 to 5 uM after 24 hrs by Western blot analysis; type: functional, cell-based; outline: as §2
HeLa [12] = experiment: Induction of cell cycle arrest at G2/M phase in human HeLa cells assessed as increase in cyclin B1 expression at 0.25 to 5 uM after 24 hrs by Western blot analysis; type: functional, cell-based; outline: as §2
HeLa [13] = experiment: Induction of cell cycle arrest at G2/M phase in human HeLa cells assessed as partial recovery in Cdc2 phosphorylation at Tyr15 at 0.25 to 5 uM after 48 hrs by Western blot analysis; type: functional, cell-based; outline: as §2
A549 = experiment: Antiproliferative activity against human A549 cells after 72 hrs by MTT assay; type: functional, cell-based; conditions: A549, 72 h; outline: as §4
HT-29 [14] = experiment: Antitumor activity against human HT-29 cells xenografted in BALB/c nude mouse assessed as reduction in tumor mass at 100 mg/kg, ip administered 3 times per week for 1 week; type: functional, organism-based; parameters: dose 100 mg/kg
HeLa [15] = experiment: Induction of apoptosis in human HeLa cells assessed as accumulation of late apoptotic cells after 24 hrs by Annexin-V-FITC/propidium iodide staining-based flow cytometric analysis; type: functional, cell-based; outline: as §3
HeLa [16] = experiment: Induction of apoptosis in human HeLa cells assessed as accumulation of necrotic cells after 24 hrs by Annexin-V-FITC/propidium iodide staining-based flow cytometric analysis; type: functional, cell-based; outline: as §3
FM3A = experiment: Antiproliferative activity against mouse FM3A cells after 2 days by coulter counter analysis; type: functional, cell-based; conditions: 48 h
HeLa [17] = experiment: Induction of apoptosis in human HeLa cells assessed as ROS production at 0.25 to 5 uM after 24 to 48 hrs by H2-DCFDA-staining-based flow cytometric analysis; type: functional, cell-based
Outline: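 HeLa cells treated 24 or 48 h, trypsinized and resuspended in HBSS containing HE (2.5 µM) or H₂DCFDA (0.1 µM). Incubated 10 min at 37 °C, resuspended in HBSS, and ROS read by flow cytometry. Mean ± SEM of three independent experiments.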

LoVo = experiment: Antiproliferative activity against doxorubicin-resistant human LoVo cells after 72 hrs by MTT assay; type: functional, cell-based; outline: as §4
Mus musculus [18] = experiment: Toxicity in nude BALB/c mouse xenografted with human HT-29 cells assessed as weight changes at 100 mg/kg, ip administered 3 times per week for 1 week; type: organism-based; parameters: dose 100 mg/kg, route intraperitoneal; conditions: in vivo, 168 h; outline: as §5
HT-29 [19] = experiment: Cytotoxicity against human HT-29 cells; type: functional, cell-based
HeLa [20] = experiment: Induction of apoptosis in human HeLa cells assessed as accumulation of late apoptotic cells after 48 hrs by Annexin-V-FITC/propidium iodide staining-based flow cytometric analysis; type: functional, cell-based; outline: as §3
HT-29 [21] = experiment: Antitumor activity against human HT-29 cells xenografted in BALB/c nude mouse assessed as reduction in tumor growth at 100 mg/kg, ip administered 3 times per week for 1 week; type: functional; parameters: scale not given: the % may be the effect or the level left; conditions: route intraperitoneal
Outline: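 HT-29 cells (1 × 10⁷/mL in serum-free RPMI 1640, 0.2 mL) were injected subcutaneously in the back of nude mice. At about 300 mm³ tumours, 18 mice were randomised to vehicle or drug groups. Drug in DMSO was given i.p. at 0.01 mL/g, 100 mg/kg, three times weekly for one week. Tumour volume = (L × W²)/2 by caliper; body weight also recorded; six mice per group.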

## COc1cc(C(=O)c2sc(N3CCCC3)nc2N)cc(OC)c1OC
CCRF-CEM [1]
  IC50: 320 nM
HeLa [2]
  Activity: Active
HeLa [3]
  Activity: Dose-dependent effect
HeLa [4]
  Activity: Active
MOLT-4
  IC50: 260 nM
CCRF-CEM [5]
  IC50: 20 nM
Bos taurus
  inhibition: 67%
HeLa [6]
  Activity: inactive
[7]
  IC50: 10 nM
HeLa [8]
  Activity: inactive
Mus musculus [9]
  Activity: Toxic
L1210
  IC50: 370 nM
HeLa [10]
  Activity: Active
HeLa [11]
  Activity: Active
HeLa [12]
  Activity: Active
HeLa [13]
  Activity: inactive
A549
  IC50: 37 nM
HT-29 [14]
  Activity: Active
HeLa [15]
  Activity: Dose-dependent effect
HeLa [16]
  Activity: Dose-dependent effect
FM3A
  IC50: 180 nM
HeLa [17]
  Activity: Active
LoVo
  IC50: 430 nM
Mus musculus [18]
  Activity: Non-toxic
HT-29 [19]
  IC50: 20 nM
HeLa [20]
  Activity: Active
HT-29 [21]
  Activity: 58%

Reference: ChEMBL document CHEMBL1914330 (Eur J Med Chem, 2011)
